Consider nine compounds from ChEMBL document CHEMBL1127554, “Design, synthesis, and study of 9-substituted ellipticine and 2-methylellipticinium analogues as potential CNS-selective antitumor agents” (1994).

Assay [1] concerns Tumor Cell line. The assay can be described thus: LC50 was given in vitro as -50% percent growth (PG), measured as concentration of compound required to inhibit disease oriented human tumor cell line panels; Value ranges from 5.75->100. Type of assay: functional. The conditions noted are these: read-out: LC50 (the source's name). Summed up:
(§1)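 Human tumor cell line panel tested in vitro. Percent growth (PG) plotted against log drug concentration to give dose-response curves. LC50 is the concentration where PG equals -50%; GI50 and TGI are taken at +50% and 0%. Values are means across the full panel, with values beyond the tested limits (> or <) included in the mean.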

Assay [2] deals with Tumor Cell line. The assay can be described thus: GI50 was given in vitro as +50% percent growth (PG), measured as concentration of compound required to inhibit disease oriented human tumor cell line panels; Value ranges from 1.55-16.6. Type of assay: functional. Summed up:
(§2)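 Human tumour cell line panel; percent growth plotted against log drug concentration to give dose-response curves. GI50 is the concentration giving PG +50%, and TGI the concentration giving PG 0%. Values are mean inhibitory concentrations over the entire panel. PG values at either limit (> or <) are included in the mean.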

The subject of assay [3] is Tumor Cell line. The assay can be described thus: TGI was given in vitro as 0% percent growth (PG), measured as concentration of compound required to inhibit disease oriented human tumor cell line panels; Value ranges from 2.75-41.69. The assay is classed as functional. Summed up: as §2
Assay [4] in a line: TGI was measured in vitro as the ratio of the mean activity for all non-CNS tumor cell lines over the mean activity of the CNS tumor subpanel (eight cell lines). Type of assay: functional. The gist of the method:
(§3)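 Ratio of the mean activity (μM) over all non-CNS tumour cell lines (ca. 40-50 lines) to the mean activity (μM) of the CNS subpanel (eight lines). Activity was taken from PG vs log concentration curves: GI50 at PG +50%, TGI at PG 0%.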

Assay [5] in a line: GI50 was measured in vitro as the ratio of the mean activity for all non-CNS tumor cell lines over the mean activity of the CNS tumor subpanel (eight cell lines). Type of assay: functional. Summed up: as §3
Assay [6] is described as follows: LC50 was measured in vitro as the ratio of the mean activity for all non-CNS tumor cell lines over the mean activity of the CNS tumor subpanel (eight cell lines). The assay is classed as functional. The gist of the method:
(§4)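 Same PG dose-response panel. LC50 (μM) is averaged separately over the non-CNS lines (ca. 40-50 lines) and the CNS subpanel (eight lines). The ratio is the non-CNS mean divided by the CNS mean.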

Assay [7] has as its system Tumor Cell line. The assay can be described thus: LC50 was given In vitro as -50% percent growth (PG), measured as concentration of compound required to inhibit disease oriented human tumor cell line panels; Value ranges from 7.94->100. The assay is classed as functional. The following applies: read-out: LC50 (the source's name).
Assay [8] has as its system Tumor Cell line. The assay can be described thus: GI50 was given In vitro as +50% percent growth (PG), measured as concentration of compound required to inhibit disease oriented human tumor cell line panels; Value ranges from 0.43->100. The assay is classed as functional.
Assay [9] relates to Tumor Cell line. The assay is described as follows: TGI was given In vitro as 0% percent growth (PG), measured as concentration of compound required to inhibit disease oriented human tumor cell line panels; Value ranges from 3.47->100. Type of assay: functional.
Assay [10] has as its system Tumor Cell line. The assay can be described thus: TGI was measured In vitro as the ratio of the mean activity for all non-CNS tumor cell lines over the mean activity of the CNS tumor subpanel (eight cell lines). The assay is classed as functional, Homo sapiens. Summed up: as §3
Assay [11] deals with Tumor Cell line. The assay is described as follows: GI50 was measured In vitro as the ratio of the mean activity for all non-CNS tumor cell lines over the mean activity of the CNS tumor subpanel (eight cell lines). Type of assay: functional, Homo sapiens. Summed up:
as §3

Assay [12] deals with Tumor Cell line. The assay is described as follows: LC50 was given In vitro as -50% percent growth (PG), measured as concentration of compound required to inhibit disease oriented human tumor cell line panels; Value ranges from 4.68-100. Type of assay: functional. The conditions noted are these: read-out: LC50 (the source's name). The gist of the method:
as §1

In assay [13] the test system is Tumor Cell line. The assay can be described thus: LC50 was measured In vitro as the ratio of the mean activity for all non-CNS tumor cell lines over the mean activity of the CNS tumor subpanel (eight cell lines). Type of assay: functional, Homo sapiens. Summed up:
as §4

For assay [14], the system named is Tumor Cell line. The assay can be described thus: GI50 was given In vitro as +50% percent growth (PG), measured as concentration of compound required to inhibit disease oriented human tumor cell line panels; Value ranges from 0.02->100. Type of assay: functional. Summed up:
as §2

Assay [15] relates to Tumor Cell line. The assay is described as follows: LC50 was given In vitro as -50% percent growth (PG), measured as concentration of compound required to inhibit disease oriented human tumor cell line panels; Value ranges from 1.20->100. The following applies: read-out: LC50 (the source's name). Type of assay: functional.
The test system of assay [16] is Tumor Cell line. The assay is described as follows: TGI was given In vitro as 0% percent growth (PG), measured as concentration of compound required to inhibit disease oriented human tumor cell line panels; Value ranges from 0.30->100. The assay is classed as functional.
The test system of assay [17] is Tumor Cell line. The assay is described as follows: LC50 was given In vitro as -50% percent growth (PG), measured as concentration of compound required to inhibit disease oriented human tumor cell line panels; Value ranges from 16.98->100. The following applies: read-out: LC50 (the source's name). The assay is classed as functional. Summed up: as §1
Assay [18] deals with Tumor Cell line. The assay can be described thus: LC50 was given in vitro as -50% percent growth (PG), measured as concentration of compound required to inhibit disease oriented human tumor cell line panels; Value ranges from 5.50->100. Type of assay: functional. The following applies: read-out: LC50 (the source's name). The gist of the method: as §1
The test system of assay [19] is Tumor Cell line. The assay is described as follows: GI50 was given in vitro as +50% percent growth (PG), measured as concentration of compound required to inhibit disease oriented human tumor cell line panels; Value ranges from 1.58-11.22. Type of assay: functional. The gist of the method:
as §2

Assay [20] relates to Tumor Cell line. The assay can be described thus: TGI was given in vitro as 0% percent growth (PG), measured as concentration of compound required to inhibit disease oriented human tumor cell line panels; Value ranges from 2.95-54.95. The assay is classed as functional. Summed up: as §2
Assay [21] deals with Tumor Cell line. The assay is described as follows: GI50 was given In vitro as +50% percent growth (PG), measured as concentration of compound required to inhibit disease oriented human tumor cell line panels; Value ranges from 0.22-52.48. Type of assay: functional. The gist of the method: as §2
Assay [22] deals with Tumor Cell line. The assay can be described thus: LC50 was given In vitro as -50% percent growth (PG), measured as concentration of compound required to inhibit disease oriented human tumor cell line panels. The assay is classed as functional. The following applies: read-out: LC50 (the source's name). The gist of the method:
as §1

Assay [23] deals with Tumor Cell line. The assay can be described thus: LC50 was given In vitro as -50% percent growth (PG), measured as concentration of compound required to inhibit disease oriented human tumor cell line panels; Value ranges from 8.13->76. The assay is classed as functional. The following applies: read-out: LC50 (the source's name). The gist of the method:
as §1

For assay [24], the system named is Tumor Cell line. The assay is described as follows: GI50 was given In vitro as +50% percent growth (PG), measured as concentration of compound required to inhibit disease oriented human tumor cell line panels; Value ranges from 1.38-15.14. Type of assay: functional. Summed up:
as §2

Assay [25] deals with Tumor Cell line. The assay can be described thus: TGI was given In vitro as 0% percent growth (PG), measured as concentration of compound required to inhibit disease oriented human tumor cell line panels; Value ranges from 3.24-37.15. The assay is classed as functional. The gist of the method:
as §2

Assay [26] deals with Tumor Cell line. The assay is described as follows: GI50 was given In vitro as +50% percent growth (PG), measured as concentration of compound required to inhibit disease oriented human tumor cell line panels; Value ranges from 0.62-2.95. The assay is classed as functional. The gist of the method:
as §2

Assay [27] has as its system Tumor Cell line. The assay is described as follows: LC50 was given In vitro as -50% percent growth (PG), measured as concentration of compound required to inhibit disease oriented human tumor cell line panels; Value ranges from 12.30->100. The assay is classed as functional. The following applies: read-out: LC50 (the source's name). Summed up:
as §1

On to `Cc1c2ccncc2c(C)c2c1[nH]c1ccc(Oc3ccccc3)cc12`, for which the CC50 in the assay on Tumor Cell line [1] is above 19.5 µM. For the same compound, the concentration for 50% growth inhibition (GI50) in the assay on Tumor Cell line [2] was 2.63 µM. In the assay on Tumor Cell line [3], this compound displayed a total growth inhibition concentration (TGI) of 6.03 µM. Also, in [4], the TGI ratio came out at 0.81. Moreover, the GI50 ratio in assay [5] was 0.82. Moreover, in assay [6], the LC50 ratio amounted to 0.88 µM.
As to `CC(=O)[O-].Cc1c2cc[n+](C)cc2c(C)c2c1[nH]c1ccc(OC(C)C)cc12`, the CC50 with Tumor Cell line [7] was above 66.1 µM. The GI50 in the assay on Tumor Cell line [8] was above 3.8 µM. Further, the TGI with Tumor Cell line [9] is above 23.4 µM. Moreover, in the assay with Tumor Cell line [10], the TGI ratio came out at 2.09. The GI50 ratio in the assay on Tumor Cell line [11] was determined as 2.99.
Turning to `CCOc1ccc2[nH]c3c(C)c4ccncc4c(C)c3c2c1`, the CC50 with Tumor Cell line [12] is above 8.32 µM. Further, the TGI ratio in the assay on Tumor Cell line [10] was found to be 1.32. Moreover, the GI50 ratio in the assay with Tumor Cell line [11] was found to be 0.89. For the same compound, the LC50 ratio in the assay on Tumor Cell line [13] was 1.7.
In the assay on Tumor Cell line [14], `CC(=O)[O-].COc1ccc2[nH]c3c(C)c4cc[n+](C)cc4c(C)c3c2c1` gave a concentration for 50% growth inhibition (GI50) above 1.86 µM. Moreover, in the assay with Tumor Cell line [15], the CC50 was above 49 µM. The same compound displayed a TGI with Tumor Cell line [16] above 14.8 µM. The TGI ratio in the assay with Tumor Cell line [10] is 33.9. In the assay on Tumor Cell line [11], the GI50 ratio amounted to 16.7.
For `Cc1c2cc[n+](C)cc2c(C)c2c1[nH]c1ccc(Oc3ccccc3)cc12.[I-]`, the CC50 in the assay on Tumor Cell line [17] is above 93.3 µM. Further, the TGI ratio with Tumor Cell line [10] was 2.06. Besides, the GI50 ratio in the assay on Tumor Cell line [11] stood at 3.05.
Regarding `Cc1c2ccncc2c(C)c2c1[nH]c1ccc(OC(C)(C)C)cc12`, in the assay on Tumor Cell line [18], the CC50 was above 32.4 µM. Further, in the assay with Tumor Cell line [19], the concentration for 50% growth inhibition (GI50) came to 2.57 µM. In the assay on Tumor Cell line [20], this compound registered a TGI of 7.24 µM. Besides, the TGI ratio in assay [4] was 1.17. Moreover, in assay [5], the GI50 ratio was found to be 1.1. In addition, in [6], the LC50 ratio amounted to 0.98 µM.
In the case of `CC(=O)[O-].Cc1c2cc[n+](C)cc2c(C)c2c1[nH]c1ccc(OCC(F)(F)F)cc12`, the GI50 in the assay on Tumor Cell line [21] amounted to 3.47 µM. For the same compound, the CC50 in the assay on Tumor Cell line [22] is above 100 µM. Also, the TGI ratio with Tumor Cell line [10] came to 13.7. Moreover, the GI50 ratio with Tumor Cell line [11] worked out at 12.9.
Turning to `Cc1c2ccncc2c(C)c2c1[nH]c1ccc(O)c(OCC(F)(F)F)c12`, the CC50 with Tumor Cell line [23] was above 42.7 µM. It took 5.89 µM to inhibit growth with Tumor Cell line [24] by half (GI50). This compound also came in with a TGI with Tumor Cell line [25] of 15.8 µM. Also, in the assay on Tumor Cell line [10], the TGI ratio stood at 0.98. Besides, the GI50 ratio in the assay on Tumor Cell line [11] turned out to be 1.07.
On to `Cc1c2cc[n+](C)cc2c(C)c2c1[nH]c1ccc(OCC(F)(F)F)cc12.[I-]`, for which the concentration for 50% growth inhibition (GI50) with Tumor Cell line [26] came out at 1.58 µM. Further, in the assay on Tumor Cell line [27], the CC50 was above 79.4 µM. The TGI ratio with Tumor Cell line [10] was 9.11. For the same compound, the GI50 ratio in the assay with Tumor Cell line [11] turned out to be 6.26.
